The text below walks through data of ChEMBL document CHEMBL3526139, “Clinical pharmacokinetics, metabolism, and drug-drug interaction of carfilzomib” (Drug Metab Dispos, 2013).

In one data set the target is CYP3A (Homo sapiens, UniProt P08684+P20815+P24462+Q9HB55). Kind of data set: Inhibition of CYP3A in human liver microsomes assessed as substrate metabolite formation using testosterone as substrate preincubated with microsomes for 30 mins prior to substrate addition measured after 5 mins by LC-MS/MS analysis. The note with it: probe testosterone. It counts as ADME. The method, boiled down:
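HLM (16-donor pool) were preincubated 30 min with carfilzomib 0.01–10 µM before addition of midazolam or testosterone at about Km. Metabolite formation was measured by LC-MS/MS after 5 min, in duplicate, relative to 0.5% acetonitrile controls.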

Data set [1] can be described thus: AUC infinity in human patient with relapsed solid tumor at 20 mg/m'2, iv administered on days 1, 2, 8, 9, 15 and 16 of 28-day cycle over 2 to 10 mins measured on day 16 of cycle 1 by LC-MS/MS analysis. The data set is classed as ADME, organism-based. Further details: time infinity, route intravenous; call rule not given here. The note with it: plasma. The method, boiled down: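 Patients with relapsed solid tumors (n=3) received carfilzomib IV at 20 mg/m2. Plasma was sampled on Days 1 and 16 of Cycle 1 before dosing, at end of administration, and at 5, 15, 30 min and 1, 2, 4 h after. Samples underwent solid phase extraction and LC-MS/MS with d10-carfilzomib internal standard over 0.100–200 ng/mL. Parameters were derived noncompartmentally (constant IV infusion model) from actual elapsed time from infusion start.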

For the next data set, the target named is T1, Cytochrome P450 1A2 (Homo sapiens, UniProt P05177).
T1 sequence (P05177 whole entry): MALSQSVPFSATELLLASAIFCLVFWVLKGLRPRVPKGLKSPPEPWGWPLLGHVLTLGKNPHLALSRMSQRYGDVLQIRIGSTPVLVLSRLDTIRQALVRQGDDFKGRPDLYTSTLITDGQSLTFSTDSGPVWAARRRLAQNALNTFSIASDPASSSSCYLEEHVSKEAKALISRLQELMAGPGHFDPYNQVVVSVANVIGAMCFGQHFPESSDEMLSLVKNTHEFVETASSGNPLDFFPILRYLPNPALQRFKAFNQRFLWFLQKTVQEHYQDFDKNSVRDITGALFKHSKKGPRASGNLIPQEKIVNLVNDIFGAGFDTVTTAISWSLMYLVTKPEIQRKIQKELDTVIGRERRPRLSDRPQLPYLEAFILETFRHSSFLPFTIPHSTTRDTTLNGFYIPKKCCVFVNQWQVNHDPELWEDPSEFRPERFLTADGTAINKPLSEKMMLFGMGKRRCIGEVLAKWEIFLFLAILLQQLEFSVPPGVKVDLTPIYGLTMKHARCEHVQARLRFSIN
In words: Inhibition of CYP1A2 in human liver microsomes using phenacetin as substrate after 5 mins by LC-MS/MS analysis. The data set is classed as ADME. The method, boiled down:
(§1)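 Pooled HLM from 16 donors were incubated at 37°C in duplicate with carfilzomib 0.01–10 µM and probe substrate at about its Km. Substrates were phenacetin, amodiaquine, diclofenac, S-mephenytoin, dextromethorphan, testosterone and midazolam. Protein was 0.1 mg/mL, or 0.05 mg/mL with midazolam. Reactions ran 5 min without preincubation, then were quenched with acetonitrile. Metabolites were measured by LC-MS/MS relative to 0.5% acetonitrile controls.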

The next data set addresses Cytochrome P450 2C19 (Homo sapiens, UniProt P33261). In words: Inhibition of CYP2C19 in human liver microsomes using S-mephenytoin as substrate after 5 mins by LC-MS/MS analysis. The data set is classed as ADME. The method, boiled down:
as §1

A further data set concerns the target T2, Cytochrome P450 2C8 (Homo sapiens, UniProt P10632).
T2 sequence (P10632 whole entry): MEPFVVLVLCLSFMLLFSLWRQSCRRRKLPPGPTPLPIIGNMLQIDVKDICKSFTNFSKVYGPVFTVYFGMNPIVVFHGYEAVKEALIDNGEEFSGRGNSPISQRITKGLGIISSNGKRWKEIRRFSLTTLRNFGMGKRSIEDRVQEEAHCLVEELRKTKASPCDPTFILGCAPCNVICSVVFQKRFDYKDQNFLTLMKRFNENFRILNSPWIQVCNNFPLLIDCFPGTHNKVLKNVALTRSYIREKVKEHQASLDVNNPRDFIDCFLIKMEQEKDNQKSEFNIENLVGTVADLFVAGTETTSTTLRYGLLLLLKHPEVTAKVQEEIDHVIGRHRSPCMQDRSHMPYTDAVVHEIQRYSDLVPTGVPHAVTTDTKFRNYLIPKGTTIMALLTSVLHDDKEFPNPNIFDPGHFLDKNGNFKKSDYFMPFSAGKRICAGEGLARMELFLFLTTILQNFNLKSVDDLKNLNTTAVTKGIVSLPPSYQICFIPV
Kind of data set: Drug metabolism in pooled human hepatocytes assessed as disapperance rate at 1 uM by LC-MS/MS analysis in presence of 30 uM CYP2C8 inhibitor montelukast. The data set is classed as ADME, cell-based, Hepatocyte. The method, boiled down:
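Pooled human hepatocytes in suspension (~0.5 x 10^6 viable cells/mL) were incubated with 1 µM carfilzomib at 37°C under 5% CO2, with or without isoform-selective CYP chemical inhibitors. Reactions were quenched with acetonitrile at 0, 15, 30, 60 and 120 min. Carfilzomib was quantified by non-validated LC-MS/MS after protein precipitation.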

Data set [2] is described as follows: Drug excretion in urine of iv dosed human patient with relapsed and refractory hematological malignancies assessed as morpholino-hPhe-Leu-Phe-Leu-diol metabolite formation administered on days 1, 2, 8, 9, 15 and 16 of 28-day cycle over 2 to 10 mins by LC-MS/MS analysis. The note with it: in vivo. It counts as ADME, organism-based.
For a further data set, the target named is Cytochrome P450 3A (Homo sapiens, UniProt P08684+P20815+Q9HB55+P24462). Kind of data set: Time-dependent inhibition of CYP3A in human liver microsomes assessed as midazolam 1'-hydroxylation using midazolam as substrate measured after 25-fold diution by LC-MS/MS analysis in presence of NADPH. It counts as ADME. The method, boiled down: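 Pooled HLM (16 donors, mixed gender) preincubated in duplicate with carfilzomib 0, 0.5, 1, 3, 5 and 8 µM plus NADPH-generating system (1 mM NADP, 5 mM glucose-6-phosphate, 1 unit/mL G6PDH) for 0–30 min. Microsomal protein in preincubation: 2.5 mg/mL (testosterone) or 1.25 mg/mL (midazolam). Aliquots then diluted 25-fold into 50 mM potassium phosphate, 3 mM MgCl2, 1 mM EDTA, pH 7.4. Residual activity measured over 5 min with testosterone 200 µM or midazolam 40 µM plus NADPH-generating mixture, 37°C. KI and kinact derived.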
On the technique in general: Microsomes from liver hold many membrane-bound enzymes, among them those of drug oxidation.

A further data set concerns Plasma. Kind of data set: Drug metabolism in plasma of human multiple myeloma patient assessed as morpholino-hPhe-Leu metabolite formation at 15 mg/m'2, iv administered as single dose measured within first 30 mins after end of drug infusion by LC-MS/MS analysis. The data set is classed as ADME, organism-based. The note with it: in vivo, 0.5 h. The method, boiled down:
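Patients with multiple myeloma received a single 15 mg/m2 carfilzomib dose. Plasma was sampled pre-dose, at end of infusion, at 5, 15, 30 min and at 1, 1.5, 2, 4, 6, 24 h. Samples were protein-precipitated and analyzed by LC-MS/MS (metabolites 0.500–500 ng/mL) with deuterated internal standards.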

Chain of Cytochrome P450 2C19 (P33261 whole entry): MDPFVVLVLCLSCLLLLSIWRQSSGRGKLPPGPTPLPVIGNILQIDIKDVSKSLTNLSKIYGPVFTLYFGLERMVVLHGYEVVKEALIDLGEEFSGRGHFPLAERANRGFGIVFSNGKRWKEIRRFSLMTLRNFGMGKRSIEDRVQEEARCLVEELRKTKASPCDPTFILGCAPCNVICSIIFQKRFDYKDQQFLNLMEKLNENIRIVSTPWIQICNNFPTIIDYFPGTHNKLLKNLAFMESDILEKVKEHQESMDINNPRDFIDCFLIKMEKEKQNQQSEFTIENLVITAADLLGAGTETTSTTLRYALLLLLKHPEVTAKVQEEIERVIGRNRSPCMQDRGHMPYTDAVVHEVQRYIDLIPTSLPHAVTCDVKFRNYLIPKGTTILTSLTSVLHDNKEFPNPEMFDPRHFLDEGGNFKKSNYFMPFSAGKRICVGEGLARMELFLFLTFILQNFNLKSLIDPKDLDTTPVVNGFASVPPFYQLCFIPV

As for `CC(C)C[C@H](NC(=O)[C@H](CCc1ccccc1)NC(=O)CN1CCOCC1)C(=O)N[C@@H](Cc1ccccc1)C(=O)N[C@@H](CC(C)C)C(=O)[C@@]1(C)CO1` [CARFILZOMIB], at CYP3A, the IC50 (usually the midpoint of a concentration-inhibition curve) at 5 min is greater than 0.97 µM. Besides, the total exposure AUC(0-inf) (as a rule, the area under the concentration-time curve extrapolated to infinity) in data set [1] was determined as 301 ng·h/mL. Further, the IC50 at Cytochrome P450 1A2 and at Cytochrome P450 2C19 was greater than 10 µM in each case. In addition, the Drug metabolism on Cytochrome P450 2C8 is 0.014 min⁻¹; in the data set on Plasma, “metabolite_detected”. Besides, the Drug excretion entry in data set [2] is given as “metabolite_detected”. Also, on Cytochrome P450 3A, the “inhibition (INH)” value was “Active”.
